In ChEMBL document CHEMBL1123026, “Preparation and antiarthritic and analgesic activity of 4,5-diaryl-2-(substituted thio)-1H-imidazoles and their sulfoxides and sulfones” (1985):

Columns and labels:
Type in all cases: functional
[1] = test system: Mus musculus; test: Effective dose by mouse phenyl-p-benzoquinone writhing (PQW)assay after peroral administration; activity value ranges from (18.6-69.6); conditions: po
Summary of the method: (§1)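 Fasted (17-21 h) female white mice, 5-20 per double-blind test, dosed orally with compound suspended in 1% methylcellulose. 0.20 mL aqueous 0.01% phenyl-p-benzoquinone given i.p. 6 min before a 10-min observation for stretching/writhing. ED50 (dose protecting 50% of mice) calculated by the moving-average method.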

[2] = test system: Rattus norvegicus; test: Effective dose determined against rat adjuvant arthritis after peroral administration; conditions: po
Summary of the method: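 Male Lewis rats (130-150 g) given 0.1 mL Mycobacterium butyricum adjuvant (5 mg/mL in mineral oil) s.c. into the right hind paw; arthritis developed for 2 weeks. Groups of 10 matched for severity were dosed orally by gavage in PVA-acacia vehicle (10 mL/kg) for 7 days. Uninjected left paw volume was measured the day after the last dose. Percent decrease was calculated vs arthritic and nonarthritic controls. ED50 was read from a visually fitted semilog dose-response line.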

[3] = test system: Mus musculus; test: Effective dose by mouse phenyl-p-benzoquinone writhing (PQW)assay after peroral administration; activity value ranges from (15.0-77.0); conditions: po; summary of the method: as §1
[4] = test system: Mus musculus; test: Effective dose by mouse phenyl-p-benzoquinone writhing (PQW)assay after peroral administration; activity value ranges from (4.8 - 25.4); conditions: po; summary of the method: as §1
[5] = test system: Mus musculus; test: Effective dose by mouse phenyl-p-benzoquinone writhing (PQW)assay after peroral administration; activity value ranges from (38.0-118.0); conditions: po; summary of the method: as §1
[6] = test system: Mus musculus; test: Effective dose by mouse phenyl-p-benzoquinone writhing (PQW)assay after peroral administration; activity value ranges from (20.0-81.0); conditions: po; summary of the method: as §1
[7] = test system: Mus musculus; test: Effective dose by mouse phenyl-p-benzoquinone writhing (PQW)assay after peroral administration; activity value ranges from (20.0-101.0); conditions: po; summary of the method: as §1
[8] = test system: Mus musculus; test: Effective dose by mouse phenyl-p-benzoquinone writhing (PQW)assay after peroral administration; activity value ranges from (7.7-33.2); conditions: po; summary of the method: as §1
[9] = test system: Mus musculus; test: Effective dose by mouse phenyl-p-benzoquinone writhing (PQW)assay after peroral administration; activity value ranges from (9.2 - 43.6); conditions: po; summary of the method: as §1
[10] = test system: Rattus norvegicus; test: Decrease in paw volume by the effect of compound at a dose 100 mg/kg
Summary of the method: (§2)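 Male Lewis rats (130-150 g) got 0.1 mL adjuvant (heat-killed Mycobacterium butyricum, 5 mg/mL in mineral oil) subplantar in the right hind paw and were left 2 weeks. Groups of 10 matched for severity were dosed orally by gavage (PVA-acacia vehicle, 10 mL/kg) for 7 days. Uninjected left hind paw volume was read the next day. % decrease = (arthritic control − treated)/(arthritic − nonarthritic control) × 100; Student's t-test.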

[11] = test system: Mus musculus; test: Effective dose determined by mouse phenyl-p-benzoquinone writhing (PQW) assay after peroral administration; conditions: po; summary of the method: as §1
[12] = test system: Mus musculus; test: Effective dose by mouse phenyl-p-benzoquinone writhing (PQW)assay after peroral administration; activity value ranges from (0.23-1.22); conditions: po
[13] = test system: Mus musculus; test: Effective dose by mouse phenyl-p-benzoquinone writhing (PQW)assay after peroral administration; activity value ranges from (0.66-2.55); conditions: po
[14] = test system: Mus musculus; test: Effective dose by mouse phenyl-p-benzoquinone writhing (PQW)assay after peroral administration; 11.4-59.4; conditions: po
[15] = test system: Mus musculus; test: Effective dose by mouse phenyl-p-benzoquinone writhing (PQW)assay after peroral administration; activity value ranges from (15.9-183); conditions: po; summary of the method: as §1
[16] = test system: Mus musculus; test: Effective dose by mouse phenyl-p-benzoquinone writhing (PQW)assay after peroral administration; activity value ranges from (10.2-45.9); conditions: po; summary of the method: as §1
[17] = test system: Mus musculus; test: Effective dose by mouse phenyl-p-benzoquinone writhing (PQW)assay after peroral administration; activity value ranges from (0.9-4.5); conditions: po
[18] = test system: Rattus norvegicus; test: Decrease in paw volume was evaluated at dose 50 mg/kg; summary of the method: as §2
[19] = test system: Mus musculus; test: Effective dose by mouse phenyl-p-benzoquinone writhing (PQW)assay after peroral administration; activity value ranges from (4.6 - 21.7); conditions: po; summary of the method: as §1
[20] = test system: Mus musculus; test: Effective dose by mouse phenyl-p-benzoquinone writhing (PQW)assay after peroral administration; activity value ranges from (0.68-2.89); conditions: po
[21] = test system: Mus musculus; test: Effective dose by mouse phenyl-p-benzoquinone writhing (PQW)assay after peroral administration; activity value ranges from (8.8-36.8); conditions: po; summary of the method: as §1
[22] = test system: Mus musculus; test: Effective dose by mouse phenyl-p-benzoquinone writhing (PQW)assay after peroral administration; activity value ranges from (10.9-40.0); conditions: po; summary of the method: as §1
[23] = test system: Mus musculus; test: Effective dose by mouse phenyl-p-benzoquinone writhing (PQW)assay after peroral administration; 6.8-17.7; conditions: po
[24] = test system: Rattus norvegicus; test: Decrease in paw volume by the effect of compound at a dose of 25 mg/kg; summary of the method: as §2
[25] = test system: Mus musculus; test: Effective dose by mouse phenyl-p-benzoquinone writhing (PQW)assay after peroral administration; activity value ranges from (8.4-80.4); conditions: po; summary of the method: as §1
[26] = test system: Rattus norvegicus; test: Decrease in paw volume was evaluated at dose 150 mg/kg; summary of the method: as §2
[27] = test system: Mus musculus; test: Effective dose by mouse phenyl-p-benzoquinone writhing (PQW)assay after peroral administration; 4.5-25.9; conditions: po

## CC[S+]([O-])c1nc(-c2ccc(OC)cc2)c(-c2ccc(OC)cc2)[nH]1 (stereo not drawn)
[1]
  ED50: 36 mg/kg

## COc1ccc(-c2nc([S+]([O-])CSC)[nH]c2-c2ccc(OC)cc2)cc1 (stereo not drawn)
[2]
  ED50: 28 mg/kg
[3]
  ED50: 34 mg/kg

## Cc1ccc(-c2nc(S(=O)(=O)C(F)(F)C(F)F)[nH]c2-c2ccc(C)cc2)cc1
[4]
  ED50: 11 mg/kg

## COc1cccc(-c2nc(S(=O)(=O)C(F)(F)C(F)F)[nH]c2-c2cccc(OC)c2)c1
[5]
  ED50: 67 mg/kg

## [O-][S+](c1nc(-c2ccc(F)cc2)c(-c2ccc(F)cc2)[nH]1)C(F)(F)F (stereo not drawn)
[2]
  ED50: 0.06 mg/kg
[6]
  ED50: 40 mg/kg

## O=S(=O)(c1nc(-c2ccc(Cl)cc2)c(-c2ccc(C(F)(F)F)cc2)[nH]1)C(F)(F)C(F)F
[7]
  ED50: 45 mg/kg

## O=S(=O)(c1nc(-c2ccc(Cl)c(Cl)c2)c(-c2ccccc2)[nH]1)C(F)(F)F
[2]
  ED50: 0.35 mg/kg
[8]
  ED50: 16 mg/kg

## O=S(=O)(CC(F)(F)F)c1nc(-c2ccc(F)cc2)c(-c2ccc(F)cc2)[nH]1
[9]
  ED50: 20 mg/kg

## C[S+]([O-])c1nc(-c2ccccc2)c(-c2ccccc2)[nH]1 (stereo not drawn)
[10]
  Decrease: 33%
[11]
  ED50: > 100 mg/kg

## COc1ccc(-c2nc(S(=O)(=O)C(F)(F)CF)[nH]c2-c2ccc(OC)cc2)cc1
[12]
  ED50: 0.53 mg/kg

## [O-][S+](c1nc(-c2ccc(Cl)cc2)c(-c2ccc(Cl)cc2)[nH]1)C(F)F (stereo not drawn)
[13]
  ED50: 1.3 mg/kg

## C=CCSc1nc(-c2ccc(OC)cc2)c(-c2ccc(OC)cc2)[nH]1
[2]
  ED50: 20 mg/kg
[14]
  ED50: 26 mg/kg

## [O-][S+](CC(F)(F)F)c1nc(-c2ccccc2)c(-c2ccccc2)[nH]1 (stereo not drawn)
[2]
  ED50: 75 mg/kg
[15]
  ED50: 54 mg/kg

## O=[N+]([O-])c1ccc(-c2[nH]c(S(=O)(=O)C(F)(F)C(F)F)nc2-c2ccc(F)cc2)cc1
[2]
  ED50: 0.37 mg/kg
[16]
  ED50: 21.6 mg/kg

## O=S(=O)(c1nc(-c2cccc(F)c2)c(-c2ccccc2)[nH]1)C(F)(F)C(F)F
[17]
  ED50: 2 mg/kg

## CSc1nc(-c2cccc(Cl)c2)c(-c2ccccc2)[nH]1
[18]
  Decrease: 43%
[11]
  ED50: > 130 mg/kg

## CCS(=O)(=O)c1nc(-c2ccc(OC)cc2)c(-c2ccc(OC)cc2)[nH]1
[2]
  ED50: 6 mg/kg
[19]
  ED50: 10 mg/kg

## O=S(=O)(c1nc(-c2ccc(F)cc2)c(-c2ccc(F)cc2)[nH]1)C(F)F
[20]
  ED50: 1.4 mg/kg

## O=S(=O)(c1nc(-c2ccc(F)cc2)c(-c2ccc(C(F)(F)F)cc2)[nH]1)C(F)(F)C(F)F
[2]
  ED50: > 1 mg/kg
[21]
  ED50: 18 mg/kg

## O=S(=O)(c1nc(-c2cccc(Cl)c2)c(-c2cccc(Cl)c2)[nH]1)C(F)(F)C(F)F
[22]
  ED50: 20.9 mg/kg

## CCSc1nc(-c2ccc(OC)cc2)c(-c2ccc(OC)cc2)[nH]1
[2]
  ED50: 5 mg/kg
[23]
  ED50: 11 mg/kg

## COc1ccc(-c2[nH]c(S(C)(=O)=O)nc2-c2ccccc2)cc1
[24]
  Decrease: 33%
[25]
  ED50: 26 mg/kg

## FC(F)(F)CSc1nc(-c2ccccc2)c(-c2ccccc2)[nH]1
[11]
  ED50: > 130 mg/kg
[26]
  Decrease: 54%

## COc1ccc(-c2nc(S(=O)(=O)C(F)(F)C(Br)Br)[nH]c2-c2ccc(OC)cc2)cc1
[2]
  ED50: > 9 mg/kg
[27]
  ED50: 10.8 mg/kg
